Activity calls are given as the source filed them.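 The calls were made as follows: active = average efficacy above 50%; inactive = the rest.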
Test system: U2OS-GPR55 ERK1/2 phosphorylation, western blot
Test: downstream MAPK activation by GPR55 agonists – cell-based, U2OS-GPR55, western blot, mechanism study, SAR follow-up (AID 485279)
Conditions: at 1 µM, stronger effect = higher value; for stimulation: measured here: ERK stimulation vs negative control
Procedure, shortened: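 Material: GPR55/beta-arrestin-GFP U2OS cells | Quantity: 20 µg cytosolic lysate protein per blot lane | Measured by: Two-colour fluorescent western blot of cytosolic lysates | Times: 48 h serum starvation, then 10 min compound exposure at room temperature | Controls: LPI 10 µM reference agonist | Dosing: Single compound dose, 1 µM final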

| Structure (SMILES) | efficacy | stimulation [%] |
| --- | --- | --- |
| Cc1occc1C(=O)Nc1ccc(OCc2ccccc2)cc1 | 69% | 127 |
| COc1ccc(S(=O)(=O)N2CCOCC2)cc1NC(=O)c1cc2c(s1)CCCC2 | 95.6% | 135 |
| COc1ccc(-c2csc(NC(=O)CSc3nnc4c(C)cc5ccccc5n34)n2)cc1 | 79.7% | 133 |
| Cc1cccc(N2CCN(C(=O)c3cc(S(=O)(=O)N(C)C)ccc3N3CCCC3)CC2)c1C | 128% | 149 |
| CN(C)S(=O)(=O)c1ccc(N2CCCC2)c(C(=O)N2CCN(c3ccc([N+](=O)[O-])cc3)CC2)c1 | 63.1% | 141 |
| CC(C)Oc1ccc(S(=O)(=O)N2CCOCC2)cc1NC(=O)c1ccc(N2CCCC2=O)cc1 | 103% | 143 |
| COc1ccccc1/C=C/C(=O)NC(=S)Nc1ccc(S(=O)(=O)N(C)c2ccccc2)cc1 | 259% | 201 |
| CCCN(CCC)Cc1c(C(=O)NN=Cc2c[nH]c3ccccc23)nnn1-c1nonc1N | -65.3% (inactive) | 77.7 |
| COc1ccc2cc(C)c3nnc(SCC(=O)Nc4nc(-c5ccc(F)cc5)cs4)n3c2c1 | 133% | 168 |
